Here are results for one compound from ChEMBL document CHEMBL4368914, “Tricyclic Indazoles-A Novel Class of Selective Estrogen Receptor Degrader Antagonists” (J Med Chem, 2019).

Data set [1] concerns the target T1, Estrogen receptor (Homo sapiens, UniProt P03372).
T1 sequence (P03372 whole entry): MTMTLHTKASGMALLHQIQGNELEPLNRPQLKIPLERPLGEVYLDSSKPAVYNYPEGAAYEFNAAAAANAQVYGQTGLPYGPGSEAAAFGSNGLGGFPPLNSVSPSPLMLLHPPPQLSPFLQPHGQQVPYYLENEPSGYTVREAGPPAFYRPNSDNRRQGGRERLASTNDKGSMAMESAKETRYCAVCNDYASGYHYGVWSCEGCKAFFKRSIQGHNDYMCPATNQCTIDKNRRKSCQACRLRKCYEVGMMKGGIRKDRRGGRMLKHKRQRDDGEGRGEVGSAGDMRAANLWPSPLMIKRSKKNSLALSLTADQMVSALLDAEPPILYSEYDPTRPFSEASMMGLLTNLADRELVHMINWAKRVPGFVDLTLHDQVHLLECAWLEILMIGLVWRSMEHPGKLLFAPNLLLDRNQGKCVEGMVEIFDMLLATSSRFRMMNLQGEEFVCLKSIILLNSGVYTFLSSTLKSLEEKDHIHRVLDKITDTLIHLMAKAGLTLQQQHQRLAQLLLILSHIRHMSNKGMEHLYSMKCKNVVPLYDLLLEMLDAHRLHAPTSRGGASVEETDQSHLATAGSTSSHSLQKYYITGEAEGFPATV
Nature of the data set: Induction of ERalpha degradation in human MCF7 cells after 18 to 24 hrs by in multiplexed cell assay. The class given is cell-based. The procedure, abridged:
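MCF-7 cells were kept at 37 °C, 5% CO₂ in phenol red-free RPMI1640 with 5% charcoal-stripped FCS and 2 mmol/L glutamine. Compounds came from 10 mmol/L DMSO stocks.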

The target of data set [2] is Cytochrome P450 3A4 (Homo sapiens, UniProt P08684). In words: Inhibition of CYP3A4 in human liver microsomes. It is filed as ADME. A digest of the protocol:
(§1)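 High-throughput human liver microsome assay across a panel of five CYP isoforms, giving IC50.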
On the technique in general: Liver microsomes are a subcellular fraction often used to study metabolism.

Data set [3] can be described thus: Intrinsic clearance in rat hepatocytes assessed per million cells. It is filed as ADME, cell-based, Hepatocyte. The following applies: read-out: CLH. The procedure, abridged:
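Rate of metabolism (µl/min/10⁶ cells) measured from DMSO stock in isolated hepatocytes diluted to 1x10⁶ cells/mL.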

Data set [4] deals with T1, Estrogen receptor. In words: Antagonist activity at ERalpha in human MCF7 cells assessed as inhibition of estradiol-driven PR response by microplate cytometry. It is filed as cell-based.
The nature of data set [5]: AUC in rat at 1 mg/kg, po. The following applies: in vivo, read-out: AUC. The class given is ADME, organism-based. The procedure, abridged:
(§2)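 Single IV dose of 0.5 mg/kg and oral dose of 1 mg/kg in rat and dog. Both routes were formulated in 5% DMSO:95% hydroxypropyl β-cyclodextrin (30% w/v), at 1 mL/kg IV and 4 mL/kg PO.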

Data set [6] concerns the target Voltage-gated inwardly rectifying potassium channel KCNH2 (Homo sapiens, UniProt Q12809). In words: Inhibition of human ERG by plate based planar patch clamp assay. (Patch clamp records ionic current or voltage across a cell membrane.)
The nature of data set [7]: Lipophilicity, log D of the compound at pH 7.4 by shake flask method. It is filed as physicochemical. Particulars: buffer. The procedure, abridged: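 Shake-flask measurement of logD at pH 7.4.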
The test system of data set [8] is MCF7. Nature of the data set: Antitumor activity against human MCF7 cells xenografted in SCID CB17 mouse assessed as tumor growth inhibition at 20 mg/kg, po administered once daily and measured on day 20 of dosing relative to control. The following applies: read-out: TGI. (In xenograft studies the graft and the host belong to different species.)
For data set [9], the target named is T1, Estrogen receptor. Nature of the data set: Agonist activity at ERalpha in human MCF7 cells assessed as effect on PR protein expression after 5 hrs by formaldehyde-staining based assay. The class given is cell-based.
A short description of data set [10]: Fraction unbound in mouse plasma by equilibrium dialysis. The class given is ADME, cell-free.
A short description of data set [11]: Solubility of the compound in phosphate buffer at pH 7.4 after 24 hrs. The class given is physicochemical. A digest of the protocol: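 Solubility in aqueous phosphate buffer at pH 7.4 after 24 h at 25 °C.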
Data set [12] in a line: Glutathione reactivity in human liver microsomes assessed as GSH trapping ratio of compound to clozapine. It is filed as ADME, Microsome. The procedure, abridged:
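Glutathione trapping in human liver microsomes, expressed as a ratio to clozapine.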

Data set [13] addresses Cytochrome P450 2C19 (Homo sapiens, UniProt P33261). In words: Inhibition of CYP2C19 in human liver microsomes. It is filed as ADME. The procedure, abridged:
as §1

Data set [14] is described as follows: Oral bioavailability in dog at 1 mg/kg. It is filed as ADME, organism-based, Canis lupus familiaris. Particulars: in vivo. A digest of the protocol: as §2
The target of data set [15] is T1, Estrogen receptor. Nature of the data set: Induction of ERalpha degradation in human MCF7 cells assessed as reduction in ERalpha protein expression after 5 hrs in absence of […] tamoxifen by formaldehyde-staining based assay. It is filed as cell-based.
Data set [16] is described as follows: Half life in dog at 0.5 mg/kg, iv or 1 mg/kg, po. It is filed as ADME, organism-based, Canis lupus familiaris. Particulars: in vivo. A digest of the protocol: as §2
Data set [17] relates to Mus musculus. Nature of the data set: In vivo antagonist activity at ERalpha in tumor of human MCF7 cells xenografted in SCID CB17 mouse assessed as reduction in normalized PR levels at 5 mg/kg, po administered once daily for 3 days measured after 24 hrs post last dose by Western blot analysis relative to control. The class given is functional. Also on record: scale not given: the % may be the effect or the level left. The procedure, abridged:
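Male SCID mice carried a 0.5 mg/21 day s.c. estrogen pellet, with 5x10^6 MCF-7 cells implanted s.c. in the hind flank 24 h later. Groups of 5 were randomised at 0.5–0.8 cm³ and gavaged once daily for 3 d in PEG400/Captisol/water vehicle at 10 ml/kg. Tumours were taken 24 h post-dose, and PR was read by Western blot normalized to vinculin.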

Data set [18] concerns the target T2, Estrogen receptor (Homo sapiens) (UniProt P03372).
T2 sequence (whole entry): T1 sequence (P03372 whole entry)
In words: Induction of ERalpha degradation in human MCF7 cells after 24 hrs by Western blot analysis. The class given is cell-based. The procedure, abridged: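 MCF-7 cells in phenol red-free RPMI1640 with 5% charcoal-stripped FCS and 2 mmol/L glutamine (37 °C, 5% CO₂) exposed to a range of concentrations for 24 h. Total protein extracted and immunoblotted with anti-ER (SP1) and GAPDH antibodies diluted in 5% milk-PBS-Tween. Detection by enhanced chemiluminescent HRP substrate and imager.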

Data set [19] concerns the target T1, Estrogen receptor. Nature of the data set: Induction of ERalpha degradation in human MCF7 cells assessed as reduction in ERalpha protein expression after 5 hrs by formaldehyde-staining based assay. It is filed as cell-based.
Data set [20] can be described thus: Fraction unbound in Alderley Park Han Wistar rat plasma by equilibrium dialysis. It is filed as ADME, cell-free. The procedure, abridged:
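Equilibrium dialysis from DMSO stock in 10% plasma, either Alderley Park Han Wistar rat plasma or human plasma.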

Data set [21] addresses T2, Estrogen receptor (Homo sapiens). In words: Antagonist activity at ERalpha in human MCF7 cells assessed as inhibition of estradiol-driven cell growth measured after overnight incubation by SYTOX green-based assay. The procedure, abridged: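 MCF-7 cells grown at 37 °C, 5% CO₂, humidified, in phenol red-free RPMI1640 with 5% charcoal-stripped FCS and 2 mmol/L glutamine. Compounds held as 10 mmol/L DMSO stocks under nitrogen. Proliferation read in the presence of 0.1 nM estradiol.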

pIC50: −log10 of the molar value. A value given as a limit tells only on which side of the number the result lay.

Broadly, the pIC50 is the IC50 on a negative log10 scale, so that one unit is a factor of ten. The AUC is concentration integrated over time. One may read the logD as the decadic logarithm of the distribution of all forms, ionised or not, between an organic phase and buffer at a given pH. One may read the fraction unbound as the share of the substance not bound to proteins or other matrix. As a reminder, the solubility is how much of the substance goes into solution per volume. Usually bioavailability stands for dose-corrected exposure relative to a reference, in per cent. One may read the half-life as how long it takes for the measured level to halve.

Sequence of Voltage-gated inwardly rectifying potassium channel KCNH2 (Q12809 whole entry): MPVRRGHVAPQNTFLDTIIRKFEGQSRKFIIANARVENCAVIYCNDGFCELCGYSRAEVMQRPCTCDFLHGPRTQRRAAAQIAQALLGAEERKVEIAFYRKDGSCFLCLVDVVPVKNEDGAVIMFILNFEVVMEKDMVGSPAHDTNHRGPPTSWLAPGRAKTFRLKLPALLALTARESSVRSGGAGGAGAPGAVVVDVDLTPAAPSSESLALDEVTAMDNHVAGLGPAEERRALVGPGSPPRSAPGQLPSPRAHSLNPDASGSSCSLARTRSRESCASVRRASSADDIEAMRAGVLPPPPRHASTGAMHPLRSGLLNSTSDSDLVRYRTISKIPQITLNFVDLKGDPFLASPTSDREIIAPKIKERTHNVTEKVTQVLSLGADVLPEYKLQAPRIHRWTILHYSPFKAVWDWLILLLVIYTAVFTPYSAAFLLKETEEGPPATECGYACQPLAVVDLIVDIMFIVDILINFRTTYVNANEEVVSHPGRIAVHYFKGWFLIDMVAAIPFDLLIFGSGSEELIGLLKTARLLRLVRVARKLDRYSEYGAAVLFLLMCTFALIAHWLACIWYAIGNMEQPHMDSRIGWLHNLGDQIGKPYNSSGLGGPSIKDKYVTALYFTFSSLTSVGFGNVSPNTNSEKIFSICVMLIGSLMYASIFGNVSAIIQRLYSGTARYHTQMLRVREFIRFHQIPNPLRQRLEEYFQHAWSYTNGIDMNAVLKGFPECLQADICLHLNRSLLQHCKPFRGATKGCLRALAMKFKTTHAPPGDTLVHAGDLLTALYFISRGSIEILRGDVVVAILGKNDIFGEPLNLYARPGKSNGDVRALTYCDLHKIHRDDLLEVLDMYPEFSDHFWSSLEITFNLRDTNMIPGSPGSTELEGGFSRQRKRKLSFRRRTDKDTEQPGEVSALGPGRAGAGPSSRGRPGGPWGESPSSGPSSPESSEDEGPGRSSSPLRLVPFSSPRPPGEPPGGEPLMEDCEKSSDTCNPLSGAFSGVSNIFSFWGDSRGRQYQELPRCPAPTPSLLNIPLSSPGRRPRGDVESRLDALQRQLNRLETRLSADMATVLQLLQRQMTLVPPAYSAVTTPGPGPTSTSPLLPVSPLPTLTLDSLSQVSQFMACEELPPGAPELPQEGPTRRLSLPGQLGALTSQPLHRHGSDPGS
Sequence of Cytochrome P450 2C19 (P33261 whole entry): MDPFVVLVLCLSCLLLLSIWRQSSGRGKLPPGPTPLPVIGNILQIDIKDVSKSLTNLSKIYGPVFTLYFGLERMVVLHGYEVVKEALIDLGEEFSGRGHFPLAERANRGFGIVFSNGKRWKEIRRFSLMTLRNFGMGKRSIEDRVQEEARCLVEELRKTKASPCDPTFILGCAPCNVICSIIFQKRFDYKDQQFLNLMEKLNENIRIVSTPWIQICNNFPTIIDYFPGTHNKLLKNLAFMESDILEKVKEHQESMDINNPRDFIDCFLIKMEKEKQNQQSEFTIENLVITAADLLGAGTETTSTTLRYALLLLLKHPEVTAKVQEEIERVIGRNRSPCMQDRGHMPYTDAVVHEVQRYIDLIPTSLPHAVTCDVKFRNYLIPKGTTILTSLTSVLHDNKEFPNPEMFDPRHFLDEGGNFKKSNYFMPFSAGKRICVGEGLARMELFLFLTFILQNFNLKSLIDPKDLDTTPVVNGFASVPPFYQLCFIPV
Sequence of Cytochrome P450 3A4 (P08684 whole entry, canonical isoform): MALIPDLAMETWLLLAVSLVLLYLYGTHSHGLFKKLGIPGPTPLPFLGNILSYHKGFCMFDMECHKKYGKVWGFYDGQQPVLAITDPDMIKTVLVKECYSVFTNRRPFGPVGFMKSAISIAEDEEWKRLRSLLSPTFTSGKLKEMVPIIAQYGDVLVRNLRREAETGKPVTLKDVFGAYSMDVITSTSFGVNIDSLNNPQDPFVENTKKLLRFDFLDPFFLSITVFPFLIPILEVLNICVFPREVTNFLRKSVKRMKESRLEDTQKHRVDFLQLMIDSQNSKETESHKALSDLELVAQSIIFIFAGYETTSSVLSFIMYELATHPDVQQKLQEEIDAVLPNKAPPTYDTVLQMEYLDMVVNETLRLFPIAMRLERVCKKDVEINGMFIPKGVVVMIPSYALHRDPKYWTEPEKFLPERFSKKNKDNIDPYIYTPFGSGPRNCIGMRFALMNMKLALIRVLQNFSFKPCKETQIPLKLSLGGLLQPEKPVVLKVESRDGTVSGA

On to `C[C@@H]1Cc2c(ccc3[nH]ncc23)[C@@H](c2c(F)cc(/C=C/C(=O)O)cc2F)N1CC(C)(C)F`, for which the pIC50 is 9.60 in [1]; 4.89 in data set [2]; 9.00 in [4]; < 4.00 in [6]; < 5.50 in [9]; < 4.52 in [13]. Moreover, the pIC50 in data set [15] and in [19] was 9.60 in each case. Also, the hepatocyte CLint in data set [3] stood at 26 µL/min/1e6 cells. In addition, the AUC in data set [5] amounted to 0.83 µM·h. For the same compound, the logD in data set [7] is 2.6. Besides, the inhibition in vivo at 20 mg/kg in [8] came out at 80%. The fraction unbound in data set [10] turned out to be 0.0095; in data set [20] it was 0.0083. Further, the solubility at 24 h in data set [11] is > 1000 µM. The Ratio in [12] is reported as < 0.04. In [14], the bioavailability was 45%. The same compound gave a half-life in [16] of 366 min. For the same compound, the Activity in [17] was 74%; in [18], “Dose-dependent effect”; in data set [21], “Dose-dependent effect”.
